From ChEMBL document CHEMBL4257505, “New tetrahydroisoquinoline-based P-glycoprotein modulators: decoration of the biphenyl core gives selective ligands” (Medchemcomm, 2018)
The source made the active and inactive calls.

Experiments:
[1] = molecular target: T1, Broad substrate specificity ATP-binding cassette transporter ABCG2 (Homo sapiens, UniProt Q9UNQ0); experiment: Inhibition of BCRP (unknown origin) expressed in MDCK cells assessed as reduction in Hoechst 33342 efflux at 100 uM preincubated for 30 mins followed by Hoechst 3334 addition measured after 30 mins by fluorescence assay; type: cell-based; conditions: 0.5 h
T1 sequence (Q9UNQ0 whole entry): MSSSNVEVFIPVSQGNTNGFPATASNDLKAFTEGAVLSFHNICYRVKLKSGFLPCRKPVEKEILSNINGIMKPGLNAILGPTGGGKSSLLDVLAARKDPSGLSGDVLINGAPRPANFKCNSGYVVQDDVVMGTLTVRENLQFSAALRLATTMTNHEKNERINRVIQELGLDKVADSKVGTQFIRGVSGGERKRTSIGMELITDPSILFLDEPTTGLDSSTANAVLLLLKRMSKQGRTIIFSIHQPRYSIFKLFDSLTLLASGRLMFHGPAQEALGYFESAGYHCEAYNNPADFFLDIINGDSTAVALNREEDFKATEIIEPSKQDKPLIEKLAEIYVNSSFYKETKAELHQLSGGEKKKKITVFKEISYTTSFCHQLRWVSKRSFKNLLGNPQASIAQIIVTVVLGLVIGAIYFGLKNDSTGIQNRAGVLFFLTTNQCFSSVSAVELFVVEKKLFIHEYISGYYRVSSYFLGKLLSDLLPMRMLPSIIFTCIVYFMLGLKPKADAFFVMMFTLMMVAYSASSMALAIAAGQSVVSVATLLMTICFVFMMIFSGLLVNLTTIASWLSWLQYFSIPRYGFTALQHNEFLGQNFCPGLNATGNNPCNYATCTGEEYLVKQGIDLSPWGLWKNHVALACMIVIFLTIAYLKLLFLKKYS
Outline: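 Interference with BCRP-mediated transport of the fluorescent substrate Hoechst 33342. Not active defined at 100 μM. Means of three independent experiments, duplicate samples.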

[2] = molecular target: T2, Multidrug resistance-associated protein 1 (Homo sapiens, UniProt P33527); experiment: Inhibition of MRP1 (unknown origin) expressed in MDCK cells assessed as reduction in calcein-AM efflux at 100 uM preincubated for 30 mins followed by calcein-AM addition measured after 30 mins by fluorescence assay; type: cell-based; conditions: 0.5 h
T2 sequence (P33527 whole entry): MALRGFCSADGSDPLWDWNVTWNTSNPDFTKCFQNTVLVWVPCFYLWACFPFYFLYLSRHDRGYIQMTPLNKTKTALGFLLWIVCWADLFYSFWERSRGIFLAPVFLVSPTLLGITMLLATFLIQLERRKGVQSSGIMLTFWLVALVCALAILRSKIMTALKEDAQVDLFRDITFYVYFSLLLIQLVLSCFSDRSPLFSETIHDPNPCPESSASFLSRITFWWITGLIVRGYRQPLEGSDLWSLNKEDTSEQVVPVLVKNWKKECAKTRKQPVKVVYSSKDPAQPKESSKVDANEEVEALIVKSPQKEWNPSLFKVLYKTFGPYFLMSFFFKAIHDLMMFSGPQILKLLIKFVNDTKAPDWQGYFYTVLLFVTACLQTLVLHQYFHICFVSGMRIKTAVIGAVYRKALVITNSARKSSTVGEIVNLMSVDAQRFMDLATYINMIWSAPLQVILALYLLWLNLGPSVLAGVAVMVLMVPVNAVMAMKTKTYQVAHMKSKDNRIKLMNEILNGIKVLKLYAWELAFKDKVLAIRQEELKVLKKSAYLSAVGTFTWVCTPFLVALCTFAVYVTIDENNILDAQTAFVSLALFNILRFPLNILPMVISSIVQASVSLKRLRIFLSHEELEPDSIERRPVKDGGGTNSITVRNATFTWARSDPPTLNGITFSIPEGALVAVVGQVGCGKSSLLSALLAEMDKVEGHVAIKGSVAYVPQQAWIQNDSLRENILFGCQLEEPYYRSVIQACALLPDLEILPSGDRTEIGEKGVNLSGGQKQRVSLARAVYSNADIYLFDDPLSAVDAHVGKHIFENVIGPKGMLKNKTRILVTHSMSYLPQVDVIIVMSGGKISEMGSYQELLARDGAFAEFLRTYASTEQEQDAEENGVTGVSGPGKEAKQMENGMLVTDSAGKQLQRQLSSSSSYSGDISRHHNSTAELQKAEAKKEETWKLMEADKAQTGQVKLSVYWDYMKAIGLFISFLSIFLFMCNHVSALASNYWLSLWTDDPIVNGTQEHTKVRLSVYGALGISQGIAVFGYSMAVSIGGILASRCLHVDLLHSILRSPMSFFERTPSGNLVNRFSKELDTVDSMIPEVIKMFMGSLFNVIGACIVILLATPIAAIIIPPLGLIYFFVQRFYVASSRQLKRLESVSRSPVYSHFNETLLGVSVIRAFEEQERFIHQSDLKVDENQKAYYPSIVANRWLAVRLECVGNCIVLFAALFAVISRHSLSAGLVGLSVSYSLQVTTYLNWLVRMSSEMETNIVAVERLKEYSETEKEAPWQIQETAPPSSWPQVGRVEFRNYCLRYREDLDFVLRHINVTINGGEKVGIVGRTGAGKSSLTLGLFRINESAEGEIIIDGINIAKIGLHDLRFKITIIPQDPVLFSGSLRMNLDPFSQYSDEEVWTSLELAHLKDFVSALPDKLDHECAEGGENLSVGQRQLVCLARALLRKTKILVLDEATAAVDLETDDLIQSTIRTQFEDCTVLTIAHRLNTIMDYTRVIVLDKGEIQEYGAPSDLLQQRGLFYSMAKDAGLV
Outline: (§1)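 Interference with MRP1-mediated transport of pro-fluorescent calcein-AM, reported as EC50. Not active defined at 100 μM. Means of three independent experiments, duplicate samples.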

[3] = molecular target: T3, ATP-dependent translocase ABCB1 (Homo sapiens, UniProt P08183); experiment: Inhibition of MDR1 (unknown origin) expressed in MDCK cells assessed as reduction in ATP consumption after 2 hrs by ATPlite assay; type: cell-based
T3 sequence (P08183 whole entry): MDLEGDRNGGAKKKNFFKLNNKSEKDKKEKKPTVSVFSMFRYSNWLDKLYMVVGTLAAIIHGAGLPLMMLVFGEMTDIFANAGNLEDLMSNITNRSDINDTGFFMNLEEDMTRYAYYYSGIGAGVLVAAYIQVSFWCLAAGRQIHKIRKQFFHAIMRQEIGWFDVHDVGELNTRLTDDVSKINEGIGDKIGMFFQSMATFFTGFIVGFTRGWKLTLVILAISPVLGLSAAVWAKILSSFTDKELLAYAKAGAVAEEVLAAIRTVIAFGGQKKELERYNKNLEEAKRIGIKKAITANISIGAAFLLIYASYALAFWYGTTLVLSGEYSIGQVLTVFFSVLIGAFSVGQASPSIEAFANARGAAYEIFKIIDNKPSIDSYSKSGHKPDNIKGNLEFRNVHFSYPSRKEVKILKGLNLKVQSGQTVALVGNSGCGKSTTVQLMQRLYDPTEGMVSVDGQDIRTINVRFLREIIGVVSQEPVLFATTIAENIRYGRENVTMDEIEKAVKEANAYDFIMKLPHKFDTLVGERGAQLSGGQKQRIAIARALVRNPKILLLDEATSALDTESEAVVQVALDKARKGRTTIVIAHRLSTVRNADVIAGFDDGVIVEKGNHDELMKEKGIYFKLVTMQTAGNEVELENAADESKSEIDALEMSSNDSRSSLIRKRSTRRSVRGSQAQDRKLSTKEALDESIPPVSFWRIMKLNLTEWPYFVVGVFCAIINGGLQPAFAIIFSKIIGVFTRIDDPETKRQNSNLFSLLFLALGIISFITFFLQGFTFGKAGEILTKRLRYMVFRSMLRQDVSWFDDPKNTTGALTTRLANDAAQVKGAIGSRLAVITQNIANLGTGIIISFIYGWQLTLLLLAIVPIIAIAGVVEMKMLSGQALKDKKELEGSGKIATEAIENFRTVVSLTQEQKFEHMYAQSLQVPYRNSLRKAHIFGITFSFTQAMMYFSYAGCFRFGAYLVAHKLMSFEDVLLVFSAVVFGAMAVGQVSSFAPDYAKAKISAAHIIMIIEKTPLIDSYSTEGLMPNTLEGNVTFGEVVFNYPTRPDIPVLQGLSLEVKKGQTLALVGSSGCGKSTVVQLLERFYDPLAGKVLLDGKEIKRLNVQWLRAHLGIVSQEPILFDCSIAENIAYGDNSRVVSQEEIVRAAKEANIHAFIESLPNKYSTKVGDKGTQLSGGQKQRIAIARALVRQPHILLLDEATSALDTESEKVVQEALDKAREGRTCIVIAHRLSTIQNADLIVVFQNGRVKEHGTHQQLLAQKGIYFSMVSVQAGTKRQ
Outline: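 ATP cell level depletion measured in MDCK-MDR1 cells. Means of three independent experiments, samples analysed in duplicate.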

[4] = molecular target: T3, ATP-dependent translocase ABCB1; experiment: Inhibition of MDR1 (unknown origin) expressed in MDCK cells assessed as reduction in calcein-AM efflux preincubated for 30 mins followed by calcein-AM addition measured after 30 mins by fluorescence assay; type: cell-based
Outline: (§2)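 Competition with P-gp-mediated efflux of the pro-fluorescent substrate calcein-AM in MDCK-MDR1 cells, reported as EC50. Means of three independent experiments, samples in duplicate.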

[5] = Efflux ratio of apparent permeability from basolateral to apical over apical to basolateral side in human Caco2 cells at 100 uM after 120 mins; type: ADME, cell-based; conditions: Caco-2
Outline: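 Bidirectional permeability across Caco-2 monolayers. Papp expressed as the basolateral-to-apical over apical-to-basolateral (BA/AB) ratio. Values from two independent experiments. A ratio >2 is read as substrate behaviour, <2 as inhibitor.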

MDCK [6] = experiment: Downregulation of MDR1 protein expression in MDCK-MDR1 cells at 10 uM after 48 hrs by immunoblot analysis; type: functional, cell-based; conditions: Canis lupus familiaris
Outline: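 Immunoblot of P-gp in MDCK-MDR1 cells treated at 10 μM for 48 h, with untreated cells as control. Protein extracted after incubation, actin used as loading control. Blot representative of 3 experiments.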

[7] = molecular target: T3, ATP-dependent translocase ABCB1; experiment: Inhibition of MDR1 (unknown origin) expressed in MDCK cells assessed as increase in doxorubicin-induced cytotoxicity at 10 uM after 48 hrs by MTT assay relative to control; type: cell-based; set-up: scale not given: the % may be the effect or the level left
Outline: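 MDCK-MDR1 cells treated for 48 h with compound at 10 μM, alone or together with doxorubicin at 10 μM. Antiproliferative effect compared with doxorubicin 10 μM alone.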

MDCK [8] = experiment: Cytotoxicity against MDCK cells over-expressing MDR1 at 0.1 to 25 uM after 48 to 72 hrs by MTT assay; type: ADME, cell-based, Canis lupus familiaris; conditions: dog
[9] = molecular target: T2, Multidrug resistance-associated protein 1; experiment: Inhibition of MRP1 (unknown origin) expressed in MDCK cells assessed as reduction in calcein-AM efflux preincubated for 30 mins followed by calcein-AM addition measured after 30 mins by fluorescence assay; type: cell-based; outline: as §1
[10] = Inhibition of P-gp (unknown origin); set-up: species or system Homo sapiens; outline: as §2

| SMILES | inhibition (INH) [1] | inhibition (INH) [2] | inhibition (INH) [3] | EC50 [4] [µM] | efflux ratio at 2 h, 100 µM [5] | EC50 [9] [µM] | EC50 [10] [µM] | Activity (MDCK [6]) | Activity [7] [%] | Activity (MDCK [8]) |
| --- | --- | --- | --- | --- | --- | --- | --- | --- | --- | --- |
| COc1cc(-c2ccc(O)cc2)ccc1CN1CCc2cc(OC)c(OC)cc2C1 | Not Active | Not Active | Active | 1.6 | 4.5 | – | – | inactive | 15 | Non-Toxic |
| COc1cc2c(cc1OC)CN(Cc1ccc(-c3ccc(O)cc3)c(F)c1)CC2 | Not Active | Not Active | Active | 6.2 | 3.7 | – | – | – | – | – |
| COc1cc2c(cc1OC)CN(Cc1ccc(-c3ccc(O)cc3)cc1[N+](=O)[O-])CC2 | Not Active | Not Active | Active | 8.4 | 5.8 | – | – | – | – | – |
| COc1cc2c(cc1OC)CN(Cc1ccc(-c3ccc(O)cc3[N+](=O)[O-])cc1)CC2 | Not Active | Not Active | Active | 2.54 | 11.2 | – | – | – | – | – |
| COc1cc2c(cc1OC)CN(Cc1ccc(-c3ccc(O)cc3)c([N+](=O)[O-])c1)CC2 | Not Active | Not Active | Active | 15.2 | 2.9 | – | – | – | – | – |
| COc1cc2c(cc1OC)CN(Cc1ccc(-c3ccc(O)cc3OC)cc1)CC2 | Not Active | – | Active | 1.86 | 3.5 | 62 | – | inactive | 60 | Non-Toxic |
| COc1cc2c(cc1OC)CN(Cc1ccc(-c3ccc(O)cc3)c(OC)c1)CC2 | Not Active | – | Active | 1.51 | 4.4 | 38 | – | inactive | 15 | Non-Toxic |
| COc1cc2c(cc1OC)CN(Cc1ccc(-c3ccc(O)cc3F)cc1)CC2 | Not Active | Not Active | Active | 2.17 | 4.5 | – | – | – | – | – |
| COc1cc2c(cc1OC)CN(Cc1ccc(-c3ccc(O)cc3)cc1F)CC2 | Not Active | Not Active | Active | 4.73 | 4.1 | – | – | – | – | – |
| COc1cc2c(cc1OC)CN(Cc1ccc(-c3ccc(O)cc3)cc1)CC2 | – | – | Active | – | – | – | 0.69 | inactive | 20 | – |

Second part, led by results:

| inhibition (INH) [1] | inhibition (INH) [2] | inhibition (INH) [3] | EC50 [4] [µM] | efflux ratio at 2 h, 100 µM [5] | EC50 [9] [µM] | EC50 [10] [µM] | SMILES | Activity (MDCK [6]) | Activity [7] [%] | Activity (MDCK [8]) |
| --- | --- | --- | --- | --- | --- | --- | --- | --- | --- | --- |
| Not Active | Not Active | Active | 5.4 | 4.5 | – | – | COc1cc2c(cc1OC)CN(Cc1ccc(-c3ccc(O)cc3N)cc1)CC2 | – | – | – |
| Not Active | Not Active | Active | 6.9 | 7.5 | – | – | COc1cc2c(cc1OC)CN(Cc1ccc(-c3ccc(O)c(N)c3)cc1)CC2 | – | – | – |
| Not Active | – | Active | 12.7 | 6.3 | 28.9 | – | COc1cc2c(cc1OC)CN(Cc1ccc(-c3ccc(O)c([N+](=O)[O-])c3)cc1)CC2 | – | – | – |
| Not Active | Not Active | Active | 2.8 | 4.9 | – | – | COc1cc2c(cc1OC)CN(Cc1ccc(-c3ccc(O)c(F)c3)cc1)CC2 | – | – | – |
| Not Active | Not Active | Active | 2 | 3.9 | – | – | COc1cc(-c2ccc(CN3CCc4cc(OC)c(OC)cc4C3)cc2)ccc1O | – | – | – |
